Compounds with a hit are over-represented: about 2.3% of the library has one in this group of screens.
TRPC4 PAM: TRPC4 (mouse) allosteric potentiation; actives 0.42% (n = 310,000); B-score at 10 µM; HEK293 TRPC4beta/mu-opioid, DAMGO EC20, Fluo-4 Ca2+ flux; hits give high values;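 active means B-score of calcium response area above 5 SD of library B-scores, with initial fluorescence ratio within 5 SD of library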;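 further: B-score of integrated fluorescence ratio over time as area under calcium response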
Target sequence (Q9QUQ5 whole entry, looked up): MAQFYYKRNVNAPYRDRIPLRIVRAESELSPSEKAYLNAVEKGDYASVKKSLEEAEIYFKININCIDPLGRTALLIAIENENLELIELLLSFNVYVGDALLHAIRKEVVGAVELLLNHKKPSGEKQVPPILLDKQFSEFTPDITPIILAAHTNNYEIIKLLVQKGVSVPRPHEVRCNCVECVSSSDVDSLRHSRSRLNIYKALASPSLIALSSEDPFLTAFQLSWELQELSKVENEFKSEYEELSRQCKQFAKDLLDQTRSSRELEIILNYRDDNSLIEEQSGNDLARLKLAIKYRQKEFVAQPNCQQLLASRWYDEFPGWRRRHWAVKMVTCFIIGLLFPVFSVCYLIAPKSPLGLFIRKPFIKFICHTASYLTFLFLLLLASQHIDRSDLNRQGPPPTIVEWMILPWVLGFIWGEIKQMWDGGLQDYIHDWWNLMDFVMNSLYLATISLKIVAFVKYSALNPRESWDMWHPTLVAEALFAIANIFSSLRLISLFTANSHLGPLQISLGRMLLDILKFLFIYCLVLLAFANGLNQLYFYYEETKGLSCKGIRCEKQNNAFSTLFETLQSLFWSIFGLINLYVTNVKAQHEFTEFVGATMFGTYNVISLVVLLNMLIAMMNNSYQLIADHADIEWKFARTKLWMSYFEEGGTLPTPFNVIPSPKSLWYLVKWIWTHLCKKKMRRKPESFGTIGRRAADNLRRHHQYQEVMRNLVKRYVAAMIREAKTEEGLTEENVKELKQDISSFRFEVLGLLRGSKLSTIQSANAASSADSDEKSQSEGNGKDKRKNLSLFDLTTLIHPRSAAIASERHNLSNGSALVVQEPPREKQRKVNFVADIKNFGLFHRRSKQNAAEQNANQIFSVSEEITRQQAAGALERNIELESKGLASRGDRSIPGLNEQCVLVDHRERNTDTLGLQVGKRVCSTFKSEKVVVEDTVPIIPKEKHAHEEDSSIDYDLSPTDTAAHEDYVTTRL
TRPC4 block: TRPC4 (mouse) channel inhibition; Q9QUQ5; HEK293 TRPC4beta/mu-opioid, DAMGO-evoked Fluo4 calcium flux; hits give low values; B-score at 10 µM; actives 0.39% (n = 300,000); AID 2247;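 active means B-score over 3 SD under the library average, no early fluorescence shift, positive overall ratio signal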
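test system = HEK293 cells with stable TRPC4beta plus mu-opioid receptor expression | detection = Fluo4 Ca2+ flux fluorescence | read-out = integrated fluorescence ratio relative to baseline, converted to per-well B score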
TRPC6 inh: inhibitors of mouse TRPC6 channel; actives 1.1% (n = 310,000); B-score at 10 µM; Q61143; HEK293-TRPC6, membrane potential dye, ACh-evoked depolarization; hits give low values;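 active means B-score under library mean minus 3 SD, initial fluorescence not abnormally high, positive integrated signal ratio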;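 further: B-score derived from integrated fluorescence ratio over the kinetic read; more negative B-score means stronger inhibition of depolarization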
TRPC4 agonist: activators of mouse TRPC4 channel; Q9QUQ5; HEK293 TRPC4beta/mu-opioid, Fluo4 calcium fluorescence; hits give high values; B-score at 10 µM; actives 0.49% (n = 310,000); AID 2237;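 active means B-score above 5 SD of library B-scores, and initial fluorescence ratio not above library mean plus 5 SD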;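 further: positive B-score marks a calcium rise read as TRPC4 activation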
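System: HEK293 cells stably co-expressing mouse TRPC4beta and mu-opioid receptor; Schedule: Fluo4 dye loading 45 min at room temperature, 110 s recording; Detection: Fluo4 fluorescence, kinetic; Evaluation: B-scored integrated calcium fluorescence ratio; Controls: buffer (low) and maximal DAMGO (high).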
CR mimetic SO: yeast age-related superoxide inhibition as caloric restriction mimetic | actives 0.18% (n = 330,000) | S. cerevisiae aged cells, superoxide DHE fluorescence; hits give low values | AID 2690 | superoxide response (% of plate mean), % at 10 µM;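 active means superoxide response under a set limit, about three screen SD below normal, cut at about 65% in these data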;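 further: yeast aged for seven days with compound at 30 °C before DHE staining; 100% = average MFI of all compound-treated wells on the plate with controls excluded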
TRPC6 activator: mouse TRPC6 channel activation. Q61143. HEK293-TRPC6 membrane potential dye fluorescence; hits give high values. B-score at 10 µM. actives 0.13% (n = 310,000). AID 2550;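 active means B-score of the integrated fluorescence ratio above library mean plus 3 SD, and starting fluorescence ratio within library mean plus 5 SD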;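 further: higher score means more depolarization so channel activation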
TRPC4 sel inh 2: second selectivity test of TRPC6 inhibitors: effect on mouse TRPC4; shares compounds with TRPC6 inh; inhibition, % at 10 µM; AID 2776; HEK293 TRPC4/MOR, membrane potential dye fluorescence; channel activated by saturating DAMGO dose; actives 42% (n = 920);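 active means compounds whose fluorescence signal differed from control wells by over 3 SD, either direction, in both duplicate plates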
TRPC4 spec: selectivity of TRPC6 inhibitors: effect on mouse TRPC4; activity change, negative = inhibition, % at 10 µM; actives 61% (n = 920); HEK293 TRPC4/mu-opioid, membrane potential fluorescence; shares compounds with TRPC6 inh;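 active means rise or fall in signal beyond 3 SD of buffer-only wells in both replicate plates, either sign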;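 further: integrated kinetic ratio of fluorescence range over baseline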
HEK293 MPD ctr 2-1: second counter-screen for TRPC6 inhibitors: parental HEK293 cells; parental HEK293 membrane potential dye fluorescence; maximal acetylcholine challenge after compound addition; AID 2779; shares compounds with TRPC6 inh; actives 31% (n = 920); signal change vs control, % at 10 µM;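 active means membrane potential signal moving either way by over 3 SD of the maximum-effect control, in both duplicate plates, meaning non-specific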
HEK293 MPD ctr-1: counter-screen for TRPC6 inhibitors: effect in parental HEK293 cells; membrane potential signal change, % at 10 µM; parental HEK293 membrane potential dye fluorescence; shares compounds with TRPC6 inh; actives 60% (n = 920);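 active means membrane potential signal shifting up or down by more than 3 SD of buffer-only wells, on both duplicate plates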
HEK293 MPD ctr-2: parental HEK293 nonspecific activity of TRPC6 modulators; membrane potential signal change, % at 10 µM; membrane potential dye fluorescence; shares compounds with TRPC6 inh; AID 488924; actives 51% (n = 2,400);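 active means membrane potential signal moves up or down beyond 5 SD from buffer-only wells, on both duplicate plates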
HEK293 MPD ctr 2-2: second check of TRPC6 modulator effects in parental HEK293 cells | shares compounds with TRPC6 inh | AID 488926 | inhibition, % at 10 µM | actives 14% (n = 2,400) | membrane potential dye fluorescence; after compound, maximal acetylcholine stimulation;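 active means membrane potential signal drops by more than 5 SD from the mean control signal, in both duplicate plates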;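 further: plate controls were acetylcholine ECmax control wells for no effect and buffer only wells for full effect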
TRPC4 ctr mod: selectivity of TRPC6 modulators against mouse TRPC4; shares compounds with TRPC6 inh; HEK293 TRPC4/mu-opioid, membrane potential fluorescence; percent change from control (negative = decrease, positive = increase), % at 10 µM; actives 69% (n = 2,400); AID 488927;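 active means membrane potential signal moved up or down beyond 5 SD of buffer control wells, in both duplicate plates, actives on both sides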;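 further: plate controls were assay buffer wells for no effect and DAMGO maximal-effect wells for full effect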
TRPC4/MOR inh 2: mouse TRPC4 off-target activity of TRPC6 modulators, second screen | shares compounds with TRPC6 inh | HEK293 TRPC4/mu-opioid, membrane potential dye fluorescence; stimulated with maximal-effect DAMGO | inhibition, % at 10 µM | actives 55% (n = 2,400) | AID 488928;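 active means drop in membrane potential signal beyond 5 SD of the control wells in both duplicate plates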;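 further: TRPC4 counter screen for TRPC6 hits run under conditions tuned for TRPC6 not TRPC4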
TRPC6 inh conf: confirmation of mouse TRPC6 inhibitors; shares compounds with TRPC6 inh; HEK293-TRPC6, membrane potential dye, ACh-evoked depolarization; inhibition, % at 10 µM; actives 43% (n = 3,300);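 active means fluorescence ratio falls more than 5 SD below the full-stimulation control mean, in both duplicate runs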;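 further: integrated fluorescence ratio of peak minus minimum over baseline after agonist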
TRPC6 act conf: mouse TRPC6 activator confirmation; HEK293-TRPC6 membrane potential dye fluorescence, FDSS; actives 11% (n = 2,800); shares compounds with TRPC6 inh; activation, % at 10 µM; AID 488961;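 active means ratio signal rise beyond 5 SD above unstimulated control wells' mean, seen in both duplicate runs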;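 further: plate controls were buffer EC0 wells for no effect and acetylcholine ECmax response for full effect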
* marks the source's active call; other numbers are inactive results; i = inactive; nt = no result given.

SMILES	TRPC4 PAM	TRPC4 block	TRPC6 inh	TRPC4 agonist	CR mimetic SO	TRPC6 activator	TRPC6 inh conf	TRPC6 act conf	others
CSc1ccccc1C(=O)NCC(c1ccco1)N1CCCCC1 (stereo not given)	i	i	i	i	98	i	nt	nt
Cc1nc(-c2ccccc2)sc1C(=O)O	i	i	i	i	96	i	nt	nt
O=C1N=C(N2CCCCC2)S/C1=C\c1ccncc1	i	i	i	i	100	i	nt	nt
O=C1CCC[C@@H]2CC(Nc3ccc(F)cc3F)C[C@@H]3CCN1[C@H]23 (stereo not given in full)	nt	nt	nt	nt	88	nt	nt	nt
CN(CCO)c1nc(N)c(C#N)c(CC#N)c1C#N	i	i	i	i	90	i	nt	nt
O=C(CCc1nnc2ccc(N3CCC4(CC3)OCCO4)nn12)NCc1ccc(F)cc1	i	i	i	i	83	i	nt	nt
CC1CCCN1CC#CC(O)(c1ccccc1)c1ccccc1 (stereo not given)	i	-7*	-8.7*	i	108	i	82%*	nt	TRPC4 sel inh 2=i;TRPC4 spec=4.5%*;HEK293 MPD ctr 2-1=-44%*;HEK293 MPD ctr-1=8.2%*
Oc1ccccc1Nc1nc(NCC2CCCO2)c2ccccc2n1 (stereo not given)	i	i	-15*	i	115	i	75%*	i	TRPC4 sel inh 2=28%*;TRPC4 spec=-22%*;HEK293 MPD ctr 2-1=i;HEK293 MPD ctr-1=-273%*
Cc1ccc2nc(CSc3nnc(-c4ccco4)o3)cc(=O)n2c1	i	i	-5.3*	i	105	i	i	nt	HEK293 MPD ctr-2=i;HEK293 MPD ctr 2-2=i;TRPC4 ctr mod=i;TRPC4/MOR inh 2=i
CC(=O)Nc1ccccc1S(=O)(=O)CC1CC1(Cl)Cl (stereo not given)	i	i	i	i	94	i	nt	nt
CCCc1ncc(C(O)(c2ccccc2)c2ccccc2)n1C	i	i	-8.8*	i	97	i	58%*	nt	TRPC4 sel inh 2=i;TRPC4 spec=22%*;HEK293 MPD ctr 2-1=i;HEK293 MPD ctr-1=15%*
CN(C)c1ccc2c3c(ccc(N(C)C)c13)C(=O)OC2	i	i	-6*	i	93	i	i	i	HEK293 MPD ctr-2=-408%*;HEK293 MPD ctr 2-2=i;TRPC4 ctr mod=-68%*;TRPC4/MOR inh 2=44%*
O=C(Nc1cccc(F)c1)C1CCCN(S(=O)(=O)c2cnc[nH]2)C1 (stereo not given)	i	i	i	i	79	i	nt	nt
N#CN=C(N)c1ccccc1	i	i	i	i	118	i	nt	nt
CN(C)S(=O)(=O)c1cccc(NC(=S)N2CCc3ccccc32)c1	i	i	i	i	88	i	nt	nt
O=C(c1ccc(Oc2cc(Cl)cc(Cl)c2)o1)N1CCCCC1	i	i	-5.6*	i	88	i	i	i	HEK293 MPD ctr-2=i;HEK293 MPD ctr 2-2=i;TRPC4 ctr mod=i;TRPC4/MOR inh 2=i
Cc1ccc(/C=[N+](/C)[O-])cc1	i	i	i	i	113	i	nt	nt
CCOC(=O)c1c(-c2ccccc2)oc2ccc(OCC(O)CN(C)C)cc12 (stereo not given)	i	i	i	i	103	i	nt	nt
COc1cc(N2CCCC2)c(OC)cc1C=O	i	i	-7.9*	i	97	i	i	i	TRPC4 sel inh 2=i;TRPC4 spec=i;HEK293 MPD ctr 2-1=250%*;HEK293 MPD ctr-1=i
COC(=O)c1ccc(-c2noc(CN(Cc3nccn3C)C(C)C)n2)cc1	i	i	-5.1*	i	108	i	i	i	HEK293 MPD ctr-2=i;HEK293 MPD ctr 2-2=i;TRPC4 ctr mod=i;TRPC4/MOR inh 2=i
COc1ccc2c(c1)CCCN2C(N)=Nc1ccc(Cl)cc1	i	i	-6.5*	i	104	i	i	nt	HEK293 MPD ctr-2=114%*;HEK293 MPD ctr 2-2=i;TRPC4 ctr mod=16%*;TRPC4/MOR inh 2=69%*
CCN(CC)C(=O)c1csc(Nc2ccc(C)cc2)n1	i	i	-5.8*	i	100	i	i	i	HEK293 MPD ctr-2=i;HEK293 MPD ctr 2-2=i;TRPC4 ctr mod=i;TRPC4/MOR inh 2=i
Cc1cccc(-c2nnn(Cc3nnc(NC(=O)c4ccccc4)s3)n2)c1	i	i	i	i	91	i	nt	nt
O=C(NC1CC1)C1CCN(C2CCN(C(=O)CSc3ccccc3)CC2)CC1	i	i	i	i	103	i	nt	nt
Oc1cccc(-c2nc3ccccc3s2)c1	i	i	i	i	102	i	nt	nt
COCCCNCCOc1ccccc1-c1ccccc1	i	i	i	i	101	i	nt	nt
CC1CCN(CC(O)CN2c3ccccc3Sc3ccccc32)CC1 (stereo not given)	i	i	-6.7*	i	102	i	i	i	TRPC4 sel inh 2=66%*;TRPC4 spec=1.4%*;HEK293 MPD ctr 2-1=i;HEK293 MPD ctr-1=i

Screening results: PubChem, several laboratories
